# Measurements reported in ChEMBL document CHEMBL1142126, “Triterpenoid pyrazines and benzopyrazines with cytotoxic activity” (J Nat Prod, 2007).
# What was measured:
# CCRF-CEM [1] = assay: Cytotoxicity against human CEM cells after 72 hrs by MTT assay; type: cell-based
# Summary of the method: (§1)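 Cells seeded at 2500-30 000 per well depending on growth characteristics, preincubated 24 h at 37 °C, 5% CO2. Compounds dissolved in 10% DMSO, added as four-fold dilutions, quadruplicate. 72 h exposure at 37 °C, 5% CO2, 100% humidity. MTT added for 1-4 h, formazan dissolved in 10% aqueous SDS (pH 5.5) overnight at 37 °C, OD 540 nm. Survival relative to control wells; TCS50 taken from dose-response curves.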
# A549 = assay: Cytotoxicity against human A549 cells after 72 hrs by MTT assay; type: cell-based; conditions: A549, 72 h; summary of the method: as §1
# HT-29 = assay: Cytotoxicity against human HT29 cells after 72 hrs by MTT assay; type: cell-based; conditions: HT-29, 72 h; summary of the method: as §1
# K562 = assay: Cytotoxicity against human K562 cells after 72 hrs by MTT assay; type: cell-based; conditions: K562, 72 h; summary of the method: as §1
# [2] = Cytotoxicity against human Pgp-positive multidrug-resistant K562-tax cells after 72 hrs by MTT assay; type: ADME, cell-based; summary of the method: as §1
# PC-3 = assay: Cytotoxicity against human PC3 cells after 72 hrs by MTT assay; type: cell-based; conditions: PC-3, 72 h; summary of the method: as §1
# SK-MEL-2 = assay: Cytotoxicity against human SK-MEL-2 cells after 72 hrs by MTT assay; type: cell-based; conditions: SK-MEL-2, 72 h
# Summary of the method: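 Cells seeded at 2500–30 000/well by growth characteristics, preincubated 24 h at 37 °C, 5% CO2; four-fold dilutions of compound (dissolved in 10% DMSO) added, 72 h exposure at 37 °C, 5% CO2, 100% humidity; quadruplicate. MTT 1–4 h, formazan dissolved in 10% SDS (pH 5.5) overnight, OD 540 nm; survival vs control wells, TCS50 from dose–response curves.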
# [3] = Cytotoxicity against human U87-Mg cells after 72 hrs by MTT assay; type: cell-based, U-87MG ATCC; conditions: U-87 MG; summary of the method: as §1
# CCRF-CEM [4] = assay: Cytotoxicity against daunorubicin-resistant CEM-DNR-bulk cells after 72 hrs by MTT assay; type: cell-based; conditions: Homo sapiens; summary of the method: as §1
# [5] = Cytotoxicity against B2-4 cells after 72 hrs by MTT assay; type: cell-based; conditions: Homo sapiens, B2-4, 72 h; summary of the method: as §1
Structure (SMILES),IC50 (CCRF-CEM [1]) [µM],IC50 (A549) [µM],IC50 (HT-29) [µM],IC50 (K562) [µM],IC50 [2] [µM],IC50 (PC-3) [µM],also measured
CC(=O)OC1CC[C@]2(C)[C@H]3CC[C@H]4C5=C(CC[C@@]4(C)[C@]3(C)CC[C@H]2C1(C)C)c1nccnc1[C@H]5C(C)C (some centres not stated),244,–,–,–,–,–,–
CC(=O)OC[C@@]12CC[C@]3(C)[C@H](CC[C@@H]4[C@@]5(C)CC[C@H](OC(C)=O)C(C)(C)[C@@H]5CC[C@]43C)C1=C(C(C)C)C(=O)C2=O,250,103,250,250,250,208,IC50 (SK-MEL-2): 170 µM
CC(C)[C@@H]1CC[C@]2(CO)CC[C@]3(C)[C@H](CC[C@@H]4[C@@]5(C)Cc6nccnc6C(C)(C)[C@@H]5CC[C@]43C)[C@@H]12,74,–,–,–,–,–,–
CC(C)C1=C2CC[C@]3(C)[C@H](CC[C@@H]4[C@H]5[C@H]6O[C@@]5(CCC6(C)C)CC[C@]43C)[C@@]2(C)C(=O)C1=O,250,–,–,–,–,–,–
CC(=O)OC[C@@]12CC[C@]3(C)[C@H](CC[C@@H]4[C@@]5(C)CCC(OC(C)=O)C(C)(C)[C@@H]5CC[C@]43C)C1=C(C(C)C)c1nccnc12 (some centres not stated),215,–,–,–,–,–,–
CC1(C)CC[C@]23CC[C@]4(C)[C@H](CC[C@@H]5[C@@]6(C)Cc7nc8ccccc8nc7C(C)(C)[C@@H]6CC[C@]54C)[C@H]2[C@H]1OC3,250,–,–,–,–,–,–
C=C(C)[C@@H]1CC[C@]2(CO)CC[C@]3(C)[C@H](CC[C@@H]4[C@@]5(C)Cc6nc7ccccc7nc6C(C)(C)[C@@H]5CC[C@]43C)[C@@H]12,178,–,–,–,–,–,–
COC(=O)[C@@]12CC[C@]3(C)[C@H](CC[C@@H]4[C@@]5(C)CC[C@H](OC(C)=O)C(C)(C)[C@@H]5CC[C@]43C)C1=C(C(C)C)C(=O)C2=O,16,13,7,6,9,14,IC50 (SK-MEL-2): 14 µM; IC50 [3]: 74 µM; IC50 (CCRF-CEM [4]): 5 µM
COC(=O)[C@]12CC[C@@H](C(C)C)[C@@H]1[C@H]1CC[C@@H]3[C@@]4(C)CCC(=O)C(C)(C)[C@@H]4CC[C@@]3(C)[C@]1(C)CC2 [METHYL DIHYDROBETULONATE],173,–,–,–,–,–,–
CC1(C)CC[C@]23CC[C@]4(C)[C@H](CC[C@@H]5[C@@]6(C)CCC(=O)C(C)(C)[C@@H]6CC[C@]54C)[C@H]2[C@H]1O3 [ALLOBETULONE],250,–,–,–,–,–,–
C=C(C)[C@@H]1CC[C@]2(C(=O)OCOC(=O)C(C)(C)C)CC[C@]3(C)[C@H](CC[C@@H]4[C@@]5(C)Cc6nccnc6C(C)(C)[C@@H]5CC[C@]43C)[C@@H]12,232,51,250,100,149,250,IC50 (SK-MEL-2): 250 µM
C=C(C)[C@@H]1CC[C@]2(C(=O)OC)CC[C@]3(C)[C@H](CC[C@@H]4[C@@]5(C)CCC(=O)C(C)(C)[C@@H]5CC[C@]43C)[C@@H]12 [METHYL BETULONATE],250,–,–,–,–,–,–
C=C(C)[C@@H]1CC[C@]2(C(=O)OCOC(C)=O)CC[C@]3(C)[C@H](CC[C@@H]4[C@@]5(C)Cc6nccnc6C(C)(C)[C@@H]5CC[C@]43C)[C@@H]12,12,1,77,2,35,35,IC50 (SK-MEL-2): 69 µM
CC(C)[C@@H]1CC[C@]2(CO)CC[C@]3(C)[C@H](CC[C@@H]4[C@@]5(C)Cc6nc7ccccc7nc6C(C)(C)[C@@H]5CC[C@]43C)[C@@H]12,35,–,–,–,–,–,–
CC(=O)OC[C@@]12CC[C@]3(C)[C@@H](CC[C@@H]4[C@@]5(C)CCC(OC(C)=O)C(C)(C)[C@@H]5CC[C@]43C)C1=C(C(C)C)c1nc3ccccc3nc12 (some centres not stated),106,101,229,70,234,233,IC50 (SK-MEL-2): 231 µM
COC(=O)[C@@]12CC[C@]3(C)[C@@H](CC[C@@H]4[C@@]5(C)CCC(OC(C)=O)C(C)(C)[C@@H]5CC[C@]43C)C1=C(C(C)C)c1nccnc12 (some centres not stated),250,–,–,–,–,–,–
C=C(C)[C@@H]1CC[C@]2(C(=O)O)CC[C@]3(C)[C@H](CC[C@@H]4[C@@]5(C)Cc6nc7ccccc7nc6C(C)(C)[C@@H]5CC[C@]43C)[C@@H]12,42,48,96,86,118,64,IC50 (SK-MEL-2): 192 µM

Structure (SMILES),IC50 (CCRF-CEM [1]) [µM],IC50 (A549) [µM],IC50 (HT-29) [µM],IC50 (K562) [µM],IC50 [2] [µM],IC50 (PC-3) [µM],also measured
COC(=O)[C@]12CC[C@@H](C(C)C)[C@@H]1[C@H]1CC[C@@H]3[C@@]4(C)Cc5nccnc5C(C)(C)[C@@H]4CC[C@@]3(C)[C@]1(C)CC2,151,220,164,201,91,227,IC50 [3]: 231 µM; IC50 [5]: 94 µM; IC50 (CCRF-CEM [4]): 235 µM
COC(=O)[C@]12CC[C@@H](C(C)C)[C@@H]1[C@H]1CC[C@@H]3[C@@]4(C)Cc5nc6ccccc6nc5C(C)(C)[C@@H]4CC[C@@]3(C)[C@]1(C)CC2,250,–,–,–,–,–,–
C=C(C)[C@@H]1CC[C@]2(CO)CC[C@]3(C)[C@H](CC[C@@H]4[C@@]5(C)CC[C@H](O)C(C)(C)[C@@H]5CC[C@]43C)[C@@H]12 [BETULIN],250,–,–,–,–,–,–
CC1(C)CC[C@]23CC[C@]4(C)[C@H](CC[C@@H]5[C@@]6(C)Cc7nccnc7C(C)(C)[C@@H]6CC[C@]54C)[C@H]2[C@H]1OC3,250,–,–,–,–,–,–
CC(C)[C@@H]1CC[C@]2(C(=O)O)CC[C@]3(C)[C@H](CC[C@@H]4[C@@]5(C)Cc6nc7ccccc7nc6C(C)(C)[C@@H]5CC[C@]43C)[C@@H]12,124,122,123,113,117,103,IC50 [3]: 148 µM; IC50 [5]: 99 µM; IC50 (CCRF-CEM [4]): 198 µM
C=C(C)[C@@H]1CC[C@]2(CO)CC[C@]3(C)[C@H](CC[C@@H]4[C@@]5(C)Cc6nccnc6C(C)(C)[C@@H]5CC[C@]43C)[C@@H]12,101,–,–,–,–,–,–
CC(C)C1=C2CC[C@]3(C)[C@H](CC[C@H]4C5[C@H]6O[C@@]5(CCC6(C)C)CC[C@]43C)[C@@]2(C)c2nccnc21 (some centres not stated),250,–,–,–,–,–,–
COC(=O)[C@@]12CC[C@]3(C)[C@H](CC[C@@H]4[C@@]5(C)CCC(OC(C)=O)C(C)(C)[C@@H]5CC[C@]43C)C1=C(C(C)C)c1nc3ccccc3nc12 (some centres not stated),192,–,–,–,–,–,–
CC(C)[C@@H]1CC[C@]2(C(=O)O)CC[C@]3(C)C(CCC4[C@@]5(C)CC[C@H](O)C(C)(C)C5CC[C@]43C)C12 (some centres not stated) [DIHYDROBETULINIC ACID],7,–,–,–,–,–,–
CC1(C)CC[C@]23CC[C@]4(C)[C@H](CC[C@@H]5[C@@]6(C)CC[C@H](O)C(C)(C)[C@@H]6CC[C@]54C)[C@H]2[C@H]1OC3 [ALLOBETULIN],250,–,–,–,–,–,–
C=C(C)[C@@H]1CC[C@]2(C(=O)OC)CC[C@]3(C)[C@H](CC[C@@H]4[C@@]5(C)Cc6nc7ccccc7nc6C(C)(C)[C@@H]5CC[C@]43C)[C@@H]12,250,250,250,245,250,250,IC50 [3]: 250 µM; IC50 [5]: 47 µM; IC50 (CCRF-CEM [4]): 250 µM
CC(C)[C@@H]1CC[C@]2(C(=O)O)CC[C@]3(C)[C@H](CC[C@@H]4[C@@]5(C)CCC(=O)C(C)(C)[C@@H]5CC[C@]43C)[C@@H]12 [DIHYDROBETULONIC ACID],2,–,–,–,–,–,–
C=C(C)[C@@H]1CC[C@]2(C(=O)O)CC[C@]3(C)[C@H](CC[C@@H]4[C@@]5(C)CC[C@H](O)C(C)(C)[C@@H]5CC[C@]43C)[C@@H]12 [BETULINIC ACID],30,–,–,–,–,–,–
C=C(C)[C@@H]1CC[C@]2(C(=O)O)CC[C@]3(C)[C@H](CC[C@@H]4[C@@]5(C)CCC(=O)C(C)(C)[C@@H]5CC[C@]43C)[C@@H]12 [BETUNOLIC ACID],20,15,17,6,17,15,IC50 (SK-MEL-2): 26 µM; IC50 [3]: 159 µM
C=C(C)[C@@H]1CC[C@]2(C(=O)OC)CC[C@]3(C)[C@H](CC[C@@H]4[C@@]5(C)Cc6nccnc6C(C)(C)[C@@H]5CC[C@]43C)[C@@H]12,250,–,–,–,–,–,–
CC(C)C1=C2CC[C@]3(C)[C@H](CC[C@@H]4[C@H]5[C@H]6O[C@@]5(CCC6(C)C)CC[C@]43C)[C@@]2(C)c2nc3ccccc3nc21,250,–,–,–,–,–,–
